Where a name gives a salt, the structure may show the parent alone. Active and inactive are the calls of the source. The rule behind the calls is not given here.

The target in data set [1] is T1, Cruzipain (Trypanosoma cruzi, UniProt P25779). The experiment in a line: Inhibition of Trypanosoma cruzi cruzaine preincubated for 5 mins before substrate addition by fluorescence assay in presence of 0.01% Triton X-100.
The target of data set [2] is T1, Cruzipain. The experiment in a line: Inhibition of Trypanosoma cruzi cruzaine preincubated for 5 mins before substrate addition by fluorescence assay in absence of Triton X-100.
A short description of data set [3]: Colloidal aggregation in fed state simulated intestinal fluid assessed as colloid radius at 2.5 uM by dynamic light scattering assay in presence of 1% DMSO. The format is physicochemical. The note with it: simulated gi fluid. In short, it runs like this: (§1)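 Concentrated DMSO stocks diluted into filtered FeSSIF: blank FeSSIF plus 15 mM sodium taurocholate and 3.75 mM lecithin, dissolved at 37 °C. Final DMSO 1% unless otherwise noted. Particle size by dynamic light scattering at 826.6 nm, detector at 90°, 100% laser power. Values are averages of three or more independent measurements at room temperature.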

A short description of data set [4]: Binding affinity to beta-lactamase AmpC at 200 uM after 30 mins by SDS-PAGE. The method in brief: (§2)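 Cosedimentation in FeSSIF, with and without 2 μg AmpC β-lactamase added per sample. Samples centrifuged at 16000g for 30 min at room temperature. Supernatant removed completely; pellets resuspended in DMSO plus 50 mM KPi pH 7.0 and run on SDS-PAGE. Protein detected by silver staining. Drug-only pellets included as background controls.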

Data set [5] in a line: Colloidal aggregation in phosphate buffer at 50 uM by transmission electron microscopy in presence of 0.5% DMSO. The class given is physicochemical. In short, it runs like this: (§3)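 Drug DMSO stocks diluted into 50 mM phosphate buffer. Samples adsorbed ~30 s onto glow-discharged formvar/carbon-coated copper grids and negatively stained with 2% ammonium molybdate. Imaged by transmission electron microscopy at 80 kV, standard magnification 25 000.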

Data set [6] in a line: Colloidal aggregation in fed state simulated intestinal fluid assessed as colloid radius at 20 uM by dynamic light scattering assay in presence of 1% DMSO. The settings on record: simulated gi fluid. The class given is physicochemical. The method in brief: as §1
Data set [7] is described as follows: Colloidal aggregation in fed state simulated intestinal fluid assessed as percent of drug in fraction after centrifugation by UV-visible spectrophotometry in presence of 3% DMSO. The note with it: simulated gi fluid.
Data set [8] is described as follows: Colloidal aggregation in fed state simulated intestinal fluid by dynamic light scattering-based beads autocorrelation assay in presence of 1% DMSO. The format is physicochemical. The note with it: simulated gi fluid. The method in brief: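 FeSSIF samples examined by DLS (826.6 nm laser, 90° detector, room temperature), comparing autocorrelation curves with blank FeSSIF. The micelle background was checked with 200 nm calibration beads diluted in FeSSIF. Drug samples were made by diluting DMSO stocks into filtered FeSSIF (15 mM taurocholate, 3.75 mM lecithin).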

Data set [9] can be described thus: Colloidal aggregation in fed state simulated intestinal fluid at 100 uM by transmission electron microscopy in presence of 1% DMSO. The class given is physicochemical. The note with it: simulated gi fluid. The method in brief:
(§4)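 Drug DMSO stocks diluted into FeSSIF. Samples adsorbed ~30 s onto glow-discharged formvar/carbon-coated copper grids and negatively stained with 2% ammonium molybdate. Viewed by transmission electron microscopy at 80 kV, standard magnification 25 000, calibrated with catalase crystals and ferritin.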

Data set [10] in a line: Aggregation-based binding affinity to beta-lactamase AmpC at 200 uM in fed state simulated intestinal fluid after 30 mins by silver staining in presence of 2% DMSO. The method in brief:
as §2

The nature of data set [11]: Colloidal aggregation in fed state simulated intestinal fluid assessed as colloid radius at 50 uM by dynamic light scattering assay in presence of 1% DMSO. The format is physicochemical. The settings on record: simulated gi fluid. The method in brief:
as §1

Data set [12] in a line: Colloidal aggregation in fed state simulated intestinal fluid assessed as colloid radius at 10 uM by dynamic light scattering assay in presence of 1% DMSO. The settings on record: simulated gi fluid.
The nature of data set [13]: Colloidal aggregation in phosphate buffer at 100 uM by transmission electron microscopy in presence of 0.2% DMSO. The class given is physicochemical. The method in brief:
as §3

The nature of data set [14]: Colloidal aggregation in fed state simulated intestinal fluid at 200 uM by transmission electron microscopy in presence of 1% DMSO. The format is physicochemical. The settings on record: simulated gi fluid. The method in brief: as §4
Data set [15] in a line: Colloidal aggregation in fed state simulated intestinal fluid by dynamic light scattering assay in presence of 0.75% DMSO. The class given is physicochemical. The note with it: simulated gi fluid. In short, it runs like this: as §1
The nature of data set [16]: Colloidal aggregation in fed state simulated intestinal fluid assessed as colloid radius at 150 uM by dynamic light scattering assay in presence of 0.75% DMSO. The class given is physicochemical. The settings on record: simulated gi fluid. The method in brief: as §1
Data set [17] in a line: Colloidal aggregation in fed state simulated intestinal fluid by dynamic light scattering assay in presence of 0.2% DMSO. The class given is physicochemical. The note with it: simulated gi fluid. In short, it runs like this: as §1
Data set [18] can be described thus: Colloidal aggregation in fed state simulated intestinal fluid assessed as colloid radius at 20 uM by dynamic light scattering assay in presence of 0.2% DMSO. The class given is physicochemical. The note with it: simulated gi fluid. The method in brief: as §1
Data set [19] is described as follows: Colloidal aggregation in fed state simulated intestinal fluid assessed as colloid radius at 5 uM by dynamic light scattering assay in presence of 1% DMSO. The settings on record: simulated gi fluid. The class given is physicochemical. The method in brief: as §1
Data set [20] is described as follows: Colloidal aggregation in fed state simulated intestinal fluid assessed as colloid radius at 100 uM by dynamic light scattering assay in presence of 1% DMSO. The class given is physicochemical. The note with it: simulated gi fluid. The method in brief:
as §1

Data set [21] is described as follows: Colloidal aggregation in fed state simulated intestinal fluid assessed as colloid radius at 200 uM by dynamic light scattering assay in presence of 1% DMSO. The format is physicochemical. The note with it: simulated gi fluid. The method in brief: as §1

T1 sequence (P25779 whole entry): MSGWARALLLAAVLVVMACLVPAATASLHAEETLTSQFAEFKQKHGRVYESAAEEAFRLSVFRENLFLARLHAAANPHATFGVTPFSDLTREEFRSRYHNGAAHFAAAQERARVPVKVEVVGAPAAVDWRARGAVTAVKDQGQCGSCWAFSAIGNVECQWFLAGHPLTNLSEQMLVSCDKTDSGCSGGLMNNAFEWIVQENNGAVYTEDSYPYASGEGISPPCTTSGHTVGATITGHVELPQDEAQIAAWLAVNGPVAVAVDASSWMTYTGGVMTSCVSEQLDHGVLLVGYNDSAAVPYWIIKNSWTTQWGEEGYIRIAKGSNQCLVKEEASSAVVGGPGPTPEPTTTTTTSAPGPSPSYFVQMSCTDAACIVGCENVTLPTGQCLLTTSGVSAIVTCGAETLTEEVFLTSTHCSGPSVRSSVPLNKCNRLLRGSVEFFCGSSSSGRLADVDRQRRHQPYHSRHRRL

By IC50 is commonly meant the concentration that inhibits the measured activity by half. For the molecule `COC(=O)C1=C(C)NC(C)=C(C(=O)OCCN2CCN(C(c3ccccc3)c3ccccc3)CC2)C1c1cccc([N+](=O)[O-])c1` (stereo unspecified) [MANIDIPINE 6300], the values for the IC50 on Cruzipain [1] and against Cruzipain [2] were more than 100 µM and 6 µM, respectively. Besides, the Activity in [3] is 125.6 nm.

In the case of `CCC(C)n1ncn(-c2ccc(N3CCN(c4ccc(OCC5COC(Cn6cncn6)(c6ccc(Cl)cc6Cl)O5)cc4)CC3)cc2)c1=O` (stereo unspecified) [ITRACONAZOLE], the IC50 on Cruzipain [1] was more than 200 µM; against Cruzipain [2], 3 µM. Besides, the outcome in data set [4] was inactive. In addition, the Activity entry in [5] is given as “Active”; in data set [3], 138.1 nm; in data set [6], 64.5 nm; in data set [8], “Active”; in data set [9] it was “Active”. Besides, the “Percent of drug in fraction” value in [7] is listed as 6.9%. The result in [10] was Active.

On to `Cc1c(C)c2c(c(C)c1OC(=O)c1cccnc1)CC[C@@](C)(CCC[C@H](C)CCC[C@H](C)CCCC(C)C)O2` (racemic), for which the Activity in data set [11] is listed as 55.7 nm; in data set [12], 104.1 nm; in [8] it was “Active”. Besides, the half-inhibitory concentration (IC50) at Cruzipain [1] was more than 400 µM; against Cruzipain [2] it was 98 µM.

With `CN(C)c1ccc2nc3ccc(N(C)C)cc3[s+]c2c1.[Cl-]` [METHYLENE BLUE ANHYDROUS], the Activity result in data set [13] was “Active”; in data set [14], “Active”; in data set [6], 95.9 nm; in data set [15], 150 µM; in data set [8] it was “Active”; in data set [16], 52.6 nm.

Turning to `CSc1nc2cc(Cl)c(Oc3cccc(Cl)c3Cl)cc2[nH]1` [TRICLABENDAZOLE], the IC50 at Cruzipain [1] was more than 200 µM; against Cruzipain [2], 15 µM. In addition, the Activity in [12] is on record as 93 nm.

On to `CC(C)=CCC/C(C)=C/CC/C(C)=C/CC/C(C)=C/CC1=C(C)C(=O)c2ccccc2C1=O` [MENATETRENONE], for which the Activity in data set [17] is 20 µM; in data set [18] it was 36.8 nm; in data set [19], 72.5 nm; in [8] it was “Active”. Also, the IC50 is more than 200 µM on Cruzipain [1] and 18 µM at Cruzipain [2].

In the case of `Cc1c(O)cccc1C(=O)N[C@@H](CSc1ccccc1)[C@H](O)CN1C[C@H]2CCCC[C@H]2C[C@H]1C(=O)NC(C)(C)C`, the IC50 at Cruzipain [1] was more than 300 µM; against Cruzipain [2], 144 µM. In addition, the Activity in data set [6] is reported as 690.7 nm.

Regarding `CCCCc1oc2ccccc2c1C(=O)c1cc(I)c(OCCN(CC)CC)c(I)c1` [AMIODARONE HYDROCHLORIDE], the IC50 on Cruzipain [1] turned out to be 206 µM; against Cruzipain [2] it was 4 µM.

`Cc1ccc(NC(=O)c2ccc(CN3CCN(C)CC3)cc2)cc1Nc1nccc(-c2cccnc2)n1` [IMATINIB]: the figures for the IC50 at Cruzipain [1] and against Cruzipain [2] were 297 µM and 207 µM, respectively. For the same molecule, in data set [20], the Activity was 118.4 nm.

On to `Cc1cc(C#N)cc(C)c1Oc1nc(Nc2ccc(C#N)cc2)nc(N)c1Br` [ETRAVIRINE], for which the IC50 at Cruzipain [1] is more than 200 µM; against Cruzipain [2], 4 µM. In addition, the Activity in data set [12] is 323.2 nm; in data set [21], 373.3 nm; in data set [8] it was “Active”.

(Values after ChEMBL document CHEMBL1155470, “Colloid formation by drugs in simulated intestinal fluid” (J Med Chem, 2010).)
